Rows were chosen to be rich in hits. Some 2.4% of all compounds tested hit in one or more screens of this group.
Scp-1 inhibitor – Scp-1 phosphatase inhibitors, primary screen, biochemical, colorimetric, uHTS; Carboxy-terminal domain RNA polymerase II polypeptide A small phosphatase 1 (Homo …; Recombinant Scp1, phosphopeptide, malachite green phosphate absorbance; inhibition, % at 20 µM; 340,000 compounds, 0.88% hits; AID 493091, 2011;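 active means inhibition above about 50% at 20 µM, limit read from the data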;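 further: plate controls were DMSO wells with enzyme for no effect and wells lacking enzyme for full effect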
Target sequence (Q9GZU7 76-261 limits assumed): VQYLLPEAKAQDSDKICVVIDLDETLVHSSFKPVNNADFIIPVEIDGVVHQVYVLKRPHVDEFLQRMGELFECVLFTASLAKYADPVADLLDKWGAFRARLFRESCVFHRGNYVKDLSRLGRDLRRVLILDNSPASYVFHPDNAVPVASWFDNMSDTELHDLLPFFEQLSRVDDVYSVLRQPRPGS
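Test system: SCP-1 phosphatase catalytic domain, residues 76-261 | Compound dosing: One concentration, 20 µM, with 1.0% DMSO | Schedule: 45 min room-temperature reaction, 5 min colour, 30 min stabiliser | Detection: Absorbance at 630 nm | Read-out basis: % inhibition of SCP-1 phosphate liberation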
SUMO1-SIM PPI – modulators of SUMO1 protein-protein interactions, primary screen, biochemical, uHTS; Small ubiquitin-related modifier 1 (Homo sapiens), P63165; SUMO1 binding to a labelled peptide, TR-FRET, 1 h; inhibition, % at 20 µM; 360,000 compounds, 0.33% hits; in the data active means inhibition above about 37%
Target sequence (P63165 whole entry, looked up): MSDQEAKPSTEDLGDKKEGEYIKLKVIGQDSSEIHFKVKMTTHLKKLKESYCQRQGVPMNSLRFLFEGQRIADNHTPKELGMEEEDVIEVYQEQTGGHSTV
NadD block – inhibitors of S. aureus NadD, primary screen, biochemical, colorimetric, uHTS; purified NadD enzyme, colorimetric absorbance read-out; Nicotinate-nucleotide adenylyltransferase NadD (Staphylococcus aureus N315); AID 602399, 2012; 360,000 compounds, 0.78% hits; inhibition, % at 20 µM; in the data active means inhibition above about 26%
DNMT1 inh – human DNMT1 methyltransferase inhibitors, primary screen, biochemical, molecular beacon, fluorescence, HinP1I cleavage, uHTS; 360,000 compounds, 0.83% hits; AID 588458, 2011; inhibition (reported as % activation of signal), % at 10 µM; DNA (cytosine-5)-methyltransferase 1 (Homo sapiens), P26358; in the data active means inhibition above about 50%
LMPTP inh – LMPTP phosphatase inhibitors, primary screen, biochemical, fluorescence intensity, uHTS; Low molecular weight phosphotyrosine protein phosphatase (Homo sapiens), P24666; recombinant LMPTP-A, OMFP fluorogenic substrate; inhibition, % at 20 µM; 360,000 compounds, 0.22% hits;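 active means compounds that cut the enzyme signal by at least half of the control window in the single-dose screen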;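 further: plate controls were DMSO wells with enzyme plus substrate for no effect and substrate without enzyme for full effect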
Target sequence (P24666 whole entry, looked up): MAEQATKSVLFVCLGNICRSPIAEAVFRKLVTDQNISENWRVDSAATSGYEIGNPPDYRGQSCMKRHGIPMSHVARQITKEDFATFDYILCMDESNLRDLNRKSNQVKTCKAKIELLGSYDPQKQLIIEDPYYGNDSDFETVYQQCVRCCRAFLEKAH
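Material: LMPTP-A; amount: 0.625 nM enzyme; doses: single 20 µM dose; times: reaction 50 min, room temperature, dark; technique: fluorescence intensity of OMFP turnover product; benchmarks: no-enzyme and uninhibited controls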
STEP inh – STEP phosphatase inhibitors, primary screen, biochemical, fluorescence intensity, uHTS; Tyrosine-protein phosphatase non-receptor type 5 (Homo sapiens), P54829; recombinant STEP, OMFP fluorogenic substrate; inhibition, % at 20 µM; 360,000 compounds, 0.25% hits;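 active means inhibition at 20 µM, scaled per plate between control wells, above about 37%, limit read from the data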;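 further: 0% = DMSO with enzyme and substrate and 100% = substrate only without enzyme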
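material = STEP tyrosine phosphatase | reagent = fluorogenic phosphatase substrate OMFP at 25 µM final | doses = single compound dose of 20 µM, 1% DMSO final | schedule = 20 min reaction, room temperature, in the dark | measured by = fluorescence, 480/540 nm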
NadD conf – inhibitors of S. aureus NadD, confirmation, biochemical, colorimetric, single concentration. shares compounds with NadD block. purified S. aureus NadD, colorimetric enzyme assay. inhibition, % at 20 µM. 2,000 compounds, 13% hits; in the data active means inhibition mostly above about 42%, no sharp cut-off; inactive means mostly below about 42%
* hit, by the source's call; / = no result given.

SMILES	Scp-1 inhibitor	SUMO1-SIM PPI	NadD block	DNMT1 inh	LMPTP inh	STEP inh	NadD conf
CCN(C(=O)COC(=O)/C=C/c1ccc(OC)c(OC)c1)c1c(N)n(Cc2ccccc2)c(=O)[nH]c1=O	-8	-28	-1	0	-1	-1	/
COCCNC(=O)CSc1nnc(NC(=O)C2CC(=O)N(c3ccccc3OC)C2)s1 (stereo unspecified)	-5	7	10	0	0	2	/
COc1ccc(-c2noc(-c3ccc(Br)o3)n2)cc1OC	5	4	-5	-3	4	-2	/
O=C(Nc1ccc([N+](=O)[O-])cc1)Nc1cnccn1	-8	-25	-5	2	0	2	/
Cc1cc(C)c(C)c(S(=O)(=O)N2CCN(C(=O)CNC(=O)c3ccco3)CC2)c1C	0	5	1	3	-1	2	/
O=C(Cc1n[nH]c(=O)c2ccccc12)OCC(=O)c1ccc(OC(F)F)cc1OC(F)F	-1	-1	-1	-7	-1	0	/
O=C(CNc1ccc(F)cc1)N/N=C1\CCc2ccccc21	-11	-2	3	-2	1	3	/
O=C(Nc1ccc([N+](=O)[O-])cc1)Nc1nc(-c2ccc(Cl)s2)cs1	-5	1	51*	41	1	-2	5
CNC(=O)c1cc2cccc(OC)c2oc1=O	6	-16	3	-1	-1	1	/
O=[N+]([O-])c1ccc(C(O)CN2CCN(c3ccccc3)CC2)cc1 (stereo unspecified)	-12	-12	-2	1	-1	-3	/
C=CCN1CCc2nc(N)sc2CC1	-11	-19	30*	-4	20	0	21
O=C(/C=C/c1ccco1)NC(=S)Nc1cccc([N+](=O)[O-])c1	-1	6	39*	8	1	-2	18
Cc1cc(NC(=O)CSc2nc3[nH]c(=O)cc(O)c3s2)ccc1Br	4	7	5	-3	1	3	/
CCc1nnc(NC(=O)c2cc(S(=O)(=O)N3CCN(c4ccccc4)CC3)ccc2Cl)s1	0	11	31*	-1	2	-1	29
O=C(c1ccc2c(=O)n(Cc3ccco3)c(=S)[nH]c2c1)N1CCN(c2ccccc2)CC1	-10	5	28*	-2	1	3	24
CCc1cccc(NC(=O)CCCN2C(=O)NC(C)(C)C2=O)c1	-10	-1	0	6	-2	-4	/
CCCNC(=O)COC(=O)/C=C/c1ccco1	12	-12	7	14	0	0	/
O=C(/C=C/c1ccc2ccccc2c1)c1ccoc1	-8	4	30*	21	4	0	-4
COc1ccc(Cc2c(C3CCCCC3)nc3c(Cl)cc(C(F)(F)F)cn23)c(C)c1	/	-1	31*	/	0	/	13
Cc1ccc(NC(=O)c2cc(C(=O)c3cc(Cl)ccc3O)cn(-c3ccc(C)cc3)c2=O)cc1	16	0	31*	-1	0	-2	-11
Nc1nonc1-n1nnc(C(=O)N/N=C/c2ccc(OCc3ccccc3)cc2)c1CNc1ccccc1	-5	3	39*	2	0	-1	1
Nc1ccc(CSc2ccc(Cl)cc2)cc1	6	0	2	-1	1	0	/
COc1ccccc1Cc1c(-c2ccc(C#N)cc2)nc2ccc(C)cn12	/	3	7	/	4	/	/
O=C(Nc1nc2cc(Cl)ccc2s1)C1CCCN(S(=O)(=O)c2cccc3cccnc23)C1 (stereo unspecified)	3	0	36*	-21	4	2	11
Cc1cc2nc(-c3ccc(SCC(=O)Nc4ccc(S(=O)(=O)NC5CC5)cc4)nc3)[nH]c2cc1C	0	4	40*	-1	1	0	44
SMILES	Scp-1 inhibitor	SUMO1-SIM PPI	NadD block	DNMT1 inh	LMPTP inh	STEP inh	NadD conf
CCN(C(=O)CCc1nnc2ccc(NCc3ccco3)nn12)c1ccccc1	3	7	5	-2	0	-1	/
Cc1cc(C)c2sc(NNC(=O)c3ccc(S(=O)(=O)N4CCc5ccccc5C4)cc3)nc2c1	-5	-4	64*	-22	2	2	56*
O=C(Nc1ccc(S(=O)(=O)Nc2nccs2)cc1)c1cccc(N2C(=O)c3ccccc3C2=O)c1	-24	3	39*	3	12	-2	58*
COc1ccc(C(=O)N/N=C/c2sc3ccccc3c2O)cc1	-13	-13	6	-10	1	-6	/
NC(=O)[C@H](Cc1cc2ccccc2s1)NC(=O)[C@@H]1CC2(CC(c3cccc(NC(=O)[C@@H]4CCC(=O)N4)c3)=NO2)CN1C(=O)/C=C/c1c(F)cccc1Cl (stereo partly specified)	0	14	34*	-30	12	2	21
Cc1ccc(-c2cc(C(F)F)n3ncc(C(=O)Nc4ccc(S(=O)(=O)Nc5ccccc5C)cc4)c3n2)cc1	1	-4	36*	-1	-1	1	1
CCOc1ccc(C2C(C(=O)Nc3ccccc3)=C(C)N=c3s/c(=C/c4cccc(OCC(=O)O)c4)c(=O)n32)cc1 (stereo unspecified)	13	20	33*	-2	-1	2	44
O=C(NNc1nc(-c2ccccc2)c2cc(Br)ccc2n1)c1ccc(S(=O)(=O)N2CCCCC2)cc1	18	6	37*	-6	2	0	25
COCCCNC(=S)NC1CC2CCC(C1)N2Cc1ccccc1 (stereo unspecified)	1	0	-5	2	1	3	/

Assay outcomes as filed in PubChem BioAssay.
